ChEMBL document CHEMBL3228031, “Prodrugs of 9-(beta-D-arabinofuranosyl)adenine 2. Synthesis and evaluation of a number of 2',3'- and 3',5'-di-O-acyl derivatives” (J Med Chem, 1979)
In brackets after ≈: the same amount, converted by molar mass. Activity calls are given as the source filed them. The calls are words filed in the database; no cut-off is given here.

Legend:
[1] = Aqueous solubility of the compound at pH 7; format: physicochemical
[2] = biological target: T1, Adenosine deaminase (Bos taurus, UniProt P56658); assay: Activity of calf mucosal adenosine deaminase assessed as enzyme-mediated drug metabolism by liquid chromatographic analysis; format: ADME; conditions: cattle
T1 sequence (P56658 whole entry): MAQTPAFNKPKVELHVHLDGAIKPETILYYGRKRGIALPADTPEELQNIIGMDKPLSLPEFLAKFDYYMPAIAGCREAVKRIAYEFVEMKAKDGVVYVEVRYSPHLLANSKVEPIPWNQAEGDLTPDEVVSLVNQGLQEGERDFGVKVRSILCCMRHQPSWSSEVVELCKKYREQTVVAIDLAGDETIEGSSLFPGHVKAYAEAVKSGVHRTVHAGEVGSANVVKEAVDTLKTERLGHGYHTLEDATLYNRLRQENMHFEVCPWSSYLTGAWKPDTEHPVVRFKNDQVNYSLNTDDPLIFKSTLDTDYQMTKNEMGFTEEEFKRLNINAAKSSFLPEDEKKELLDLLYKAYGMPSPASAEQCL
Procedure, shortened: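 Drug exposed to the deaminase, with enzyme level also raised 10- and 100-fold. Reaction mixtures analysed by reverse-phase C18 LC (aqueous acetonitrile eluent, 254-nm UV detection) for unchanged substrate.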

[3] = tested on: Human alphaherpesvirus 1; assay: Antiviral activity against Herpes simplex virus 1 assessed as plaque reduction at 0.17 x 10^-5 M by cell-based assay relative to control; format: functional
Procedure, shortened: (§1)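 HSV-1 plaque-reduction assay by the Hsiung–Melnick procedure. Challenge was 125-300 plaque-forming units. An ara-A control was run alongside each sample at the same molar concentration with an identical virus challenge. Data were confirmed by duplicate assay (±10%).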

[4] = tested on: Human alphaherpesvirus 1; assay: Antiviral activity against Herpes simplex virus 1 assessed as plaque reduction at 0.17 x 10^-5 M by cell-based assay relative to vidarabine; format: functional; procedure, shortened: as §1
[5] = tested on: Human alphaherpesvirus 1; assay: Antiviral activity against Herpes simplex virus 1 assessed as plaque reduction at 1.71 x 10^-5 M by cell-based assay relative to vidarabine; format: functional; procedure, shortened: as §1
[6] = tested on: Human alphaherpesvirus 1; assay: Antiviral activity against Herpes simplex virus 1 assessed as plaque reduction at 1.76 x 10^-5 M by cell-based assay relative to control; format: functional; procedure, shortened: as §1
[7] = tested on: Human alphaherpesvirus 1; assay: Antiviral activity against Herpes simplex virus 1 assessed as plaque reduction at 0.18 x 10^-5 M by cell-based assay relative to control; format: functional; procedure, shortened: as §1
[8] = tested on: Human alphaherpesvirus 1; assay: Antiviral activity against Herpes simplex virus 1 assessed as plaque reduction at 1.76 x 10^-5 M by cell-based assay relative to vidarabine; format: functional; procedure, shortened: as §1
[9] = tested on: Human alphaherpesvirus 1; assay: Antiviral activity against Herpes simplex virus 1 assessed as plaque reduction at 0.18 x 10^-5 M by cell-based assay relative to vidarabine; format: functional; procedure, shortened: as §1
[10] = tested on: Human alphaherpesvirus 1; assay: Antiviral activity against Herpes simplex virus 1 assessed as plaque reduction at 1.75 x 10^-5 M by cell-based assay relative to control; format: functional; procedure, shortened: as §1
[11] = tested on: Human alphaherpesvirus 1; assay: Antiviral activity against Herpes simplex virus 1 assessed as plaque reduction at 1.75 x 10^-5 M by cell-based assay relative to vidarabine; format: functional; procedure, shortened: as §1
[12] = tested on: Human alphaherpesvirus 2; assay: Antiviral activity against Herpes simplex virus 2 Magill infected in guinea pig assessed as prevention of inflammation at 3% compound concentration treated intravaginally bid for 4 days measured on day 16 post-infection; format: functional, organism-based
Procedure, shortened: (§2)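 Animals were infected intravaginally with 1 × 10^2.82 PFU in 0.1 mL. Drug ointments were given intravaginally starting 4 h postinfection, then twice daily for 4 days, filling the vagina. Clinical signs were scored as animals positive/infected. Cure meant no symptoms, or symptoms healed by day 16 postinfection; it was reported as cured/infected.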

[13] = tested on: Human alphaherpesvirus 2; assay: Antiviral activity against Herpes simplex virus 2 Magill infected in guinea pig assessed as prevention of vaginal discharge at 3% compound concentration treated intravaginally bid for 4 days measured on day 16 post-infection; format: functional, organism-based; procedure, shortened: as §2
[14] = tested on: Human alphaherpesvirus 2; assay: Antiviral activity against Herpes simplex virus 2 Magill infected in guinea pig assessed as cured animal at 3% compound concentration treated intravaginally bid for 4 days measured on day 16 post-infection; format: functional, organism-based; procedure, shortened: as §2
[15] = tested on: Human alphaherpesvirus 2; assay: Antiviral activity against Herpes simplex virus 2 Magill infected in guinea pig assessed as prevention of vulvo-vaginal swelling at 3% compound concentration treated intravaginally bid for 4 days measured on day 16 post-infection; format: functional, organism-based; procedure, shortened: as §2
[16] = organism: Cavia porcellus; assay: Toxicity in albino guinea pig assessed as occurrence of irritation at 3% compound concentration treated intravaginally bid for 4 days; format: organism-based; conditions: in vivo, other, 96 h
[17] = tested on: Human alphaherpesvirus 2; assay: Antiviral activity against Herpes simplex virus 2 Magill infected in guinea pig assessed as prevention of vesiculation of labia and vulva at 3% compound concentration treated intravaginally bid for 4 days measured on day 16 post-infection; format: functional, organism-based; procedure, shortened: as §2
[18] = tested on: Human alphaherpesvirus 2; assay: Antiviral activity against Herpes simplex virus 2 Magill infected in guinea pig assessed as prevention of paralysis at 3% compound concentration treated intravaginally bid for 4 days measured on day 16 post-infection; format: functional, organism-based; procedure, shortened: as §2
[19] = tested on: Human alphaherpesvirus 2; assay: Antiviral activity against Herpes simplex virus 2 Magill infected in guinea pig assessed as prevention of death at 3% compound concentration treated intravaginally bid for 4 days measured on day 16 post-infection; format: functional, organism-based; procedure, shortened: as §2
[20] = tested on: Human alphaherpesvirus 1; assay: Antiviral activity against Herpes simplex virus 1 assessed as plaque reduction at 1.83 x 10^-5 M by cell-based assay relative to vidarabine; format: functional; conditions: Human alphaherpesvirus 1, read-out: INH; procedure, shortened: as §1
[21] = tested on: Human alphaherpesvirus 1; assay: Antiviral activity against Herpes simplex virus 1 assessed as plaque reduction at 1.83 x 10^-5 M by cell-based assay relative to control; format: functional; procedure, shortened: as §1
[22] = organism: Cavia porcellus; assay: Toxicity in albino guinea pig assessed as death at 3% compound concentration treated intravaginally bid for 4 days; format: organism-based; conditions: in vivo, other, 96 h
Procedure, shortened: (§3)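 Uninfected control animals received drug ointment intravaginally (topical), twice daily for 4 days, in an amount enough to fill the vagina.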

[23] = organism: Cavia porcellus; assay: Toxicity in albino guinea pig assessed as development of erythema at 3% compound concentration treated intravaginally bid for 4 days; format: organism-based; conditions: in vivo, other, 96 h; procedure, shortened: as §3
[24] = tested on: Human alphaherpesvirus 1; assay: Antiviral activity against Herpes simplex virus 1 assessed as plaque reduction at 1.67 x 10^-5 M by cell-based assay relative to vidarabine; format: functional; procedure, shortened: as §1
[25] = tested on: Human alphaherpesvirus 1; assay: Antiviral activity against Herpes simplex virus 1 assessed as plaque reduction at 1.67 x 10^-5 M by cell-based assay relative to control; format: functional; procedure, shortened: as §1

SMILES: CC(=O)O[C@H]1[C@H](O)[C@H](n2cnc3c(N)ncnc32)O[C@@H]1CO
- solubility ([1]; buffer): soluble
- Stability [2]: Unstable
- inhibition at 1.7 µM [3]: 9%
- inhibition at 1.7 µM [4]: 36%
- inhibition at 17.1 µM [5]: 87%

SMILES: CCC(=O)O[C@H]1[C@H](O)[C@@H](CO)O[C@H]1n1cnc2c(N)ncnc21
- inhibition at 17.6 µM [6]: 35%
- inhibition at 1.8 µM [7]: 4%
- solubility ([1]; buffer): soluble
- inhibition at 17.6 µM [8]: 88%
- Stability [2]: Stable
- inhibition at 1.8 µM [9]: 36%

SMILES: CC(=O)O[C@H]1[C@H](O)[C@@H](CO)O[C@H]1n1cnc2c(N)ncnc21
- solubility ([1]; buffer): soluble
- Stability [2]: Stable
- inhibition at 1.7 µM [3]: 0%
- inhibition at 1.7 µM [4]: 60%
- inhibition at 17.1 µM [5]: 90%

SMILES: CC(C)C(=O)O[C@H]1[C@H](O)[C@H](n2cnc3c(N)ncnc32)O[C@@H]1CO
- inhibition at 1.8 µM [7]: 26%
- solubility ([1]; buffer): soluble
- inhibition at 17.5 µM [10]: 99%
- Stability [2]: Unstable
- inhibition at 1.8 µM [9]: 60%
- inhibition at 17.5 µM [11]: 90%

SMILES: CC(=O)O[C@H]1[C@H](OC(C)=O)[C@@H](CO)O[C@H]1n1cnc2c(N)ncnc21
- Activity [12]: Active
- Activity [13]: Active
- Activity [14]: Active
- inhibition at 1.8 µM [7]: 0%
- Activity [15]: Active
- solubility ([1]; aqueous, read-out: solubility): 33000 µg/mL (≈ 93.9 mM)
- inhibition at 17.5 µM [10]: 68%
- Activity [16]: Non-toxic
- Stability [2]: Stable
- Activity [17]: Active
- Activity [18]: Active
- inhibition at 1.8 µM [9]: 40%
- inhibition at 17.5 µM [11]: 100%
- Activity [19]: Active

SMILES: CCC(=O)O[C@H]1[C@H](OC(=O)CC)[C@@H](CO)O[C@H]1n1cnc2c(N)ncnc21
- Activity [12]: Active
- Activity [13]: Active
- inhibition at 18.3 µM [20]: 90%
- Activity [15]: Active
- solubility ([1]; aqueous, read-out: solubility): 4500 µg/mL (≈ 11.9 mM)
- Stability [2]: Stable
- Activity [17]: Active
- Activity [18]: Active
- inhibition at 1.8 µM [9]: 60%
- inhibition at 18.3 µM [21]: 15%
- Activity [19]: Active
- Activity [22]: Toxic
- Activity [23]: Toxic

SMILES: CC(C)(C)C(=O)OC[C@H]1O[C@@H](n2cnc3c(N)ncnc32)[C@@H](O)[C@@H]1OC(=O)C(C)(C)C
- solubility ([1]; aqueous, read-out: solubility): < 10 µg/mL
- inhibition at 16.7 µM [24]: 100%
- Stability [2]: Stable
- inhibition at 16.7 µM [25]: 0%
